Read-outs that look alike come from different tables or passages of the source.
Tests used:
TK-10 = assay: NCI 60-cell line screen; format: cell-based, human; settings: for GI50 / IC50 / CC50: Homo sapiens; for GI50 / IC50: TK-10; for CC50: TK-10, read-out: LC50; for TGI: TK-10, renal cancer
In short: (§1)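 Test compounds were submitted to the National Cancer Institute and run under NCI's standard 60-cell-line protocols. Read-outs were taken from percent-growth versus log-concentration curves.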

PC-3 = assay: NCI 60-cell line screen; format: cell-based, human; settings: for GI50 / IC50 / CC50: Homo sapiens; for GI50 / IC50: PC-3; for CC50: PC-3, read-out: LC50; for TGI: PC-3, prostate cancer
In short: as §1

KM12 = assay: NCI 60-cell line screen; format: cell-based, human; settings: for GI50 / IC50 / CC50: Homo sapiens; for GI50 / IC50: KM12; for CC50: KM12, read-out: LC50; for TGI: KM12, colon cancer
HCC-2998 = assay: NCI 60-cell line screen; format: cell-based, human; settings: for TGI: HCC-2998, colon cancer; for GI50 / IC50 / CC50: Homo sapiens; for GI50 / IC50: HCC 2998; for CC50: HCC 2998, read-out: LC50
MDA-MB-231/ATCC = assay: NCI 60-cell line screen; format: cell-based, human; settings: for GI50 / IC50 / CC50: Homo sapiens; for GI50 / IC50: MDA-MB-231; for CC50: MDA-MB-231, read-out: LC50; for TGI: MDA-MB-231/ATCC, breast cancer
HS 578T = assay: NCI 60-cell line screen; format: cell-based, human; settings: for TGI: HS 578T, breast cancer; for GI50 / IC50 / CC50: Homo sapiens, Hs-578T; for CC50: read-out: LC50
SNB-75 = assay: NCI 60-cell line screen; format: cell-based, human; settings: for GI50 / IC50 / CC50: Homo sapiens; for GI50 / IC50: SNB-75; for CC50: SNB-75, read-out: LC50; for TGI: SNB-75, CNS cancer
In short: as §1

SK-OV-3 = assay: NCI 60-cell line screen; format: cell-based, human; settings: for GI50 / IC50 / CC50: Homo sapiens; for GI50 / IC50: SK-OV-3; for CC50: SK-OV-3, read-out: LC50; for TGI: SK-OV-3, ovarian cancer
In short: as §1

UACC-62 = assay: NCI 60-cell line screen; format: cell-based, human; settings: for GI50 / IC50 / CC50: Homo sapiens; for GI50 / IC50: UACC-62; for CC50: UACC-62, read-out: LC50; for TGI: UACC-62, melanoma
In short: as §1

IGROV1 = assay: NCI 60-cell line screen; format: cell-based, human; settings: for GI50 / IC50 / CC50: Homo sapiens; for GI50 / IC50: IGROV-1; for CC50: IGROV-1, read-out: LC50; for TGI: IGROV1, ovarian cancer
EKVX = assay: NCI 60-cell line screen; format: cell-based, human; settings: for GI50 / IC50 / CC50: Homo sapiens; for CC50: read-out: LC50; for TGI: non-small cell lung cancer
COLO 205 = assay: NCI 60-cell line screen; format: cell-based, human; settings: for TGI: COLO 205, colon cancer; for GI50 / IC50 / CC50: Homo sapiens; for GI50 / IC50: COLO 205; for CC50: COLO 205, read-out: LC50
OVCAR-4 = assay: NCI 60-cell line screen; format: cell-based, human; settings: for GI50 / IC50 / CC50: Homo sapiens; for GI50 / IC50: OVCAR-4; for CC50: OVCAR-4, read-out: LC50; for TGI: OVCAR-4, ovarian cancer
HCT-15 = assay: NCI 60-cell line screen; format: cell-based, human; settings: for TGI: HCT-15, colon cancer; for GI50 / IC50 / CC50: Homo sapiens; for GI50 / IC50: HCT-15; for CC50: HCT-15, read-out: LC50
SK-MEL-5 = assay: NCI 60-cell line screen; format: cell-based, human; settings: for GI50 / IC50 / CC50: Homo sapiens; for GI50 / IC50: SK-MEL-5; for CC50: SK-MEL-5, read-out: LC50; for TGI: SK-MEL-5, melanoma
In short: as §1

NCI-H460 = assay: NCI 60-cell line screen; format: cell-based, human; settings: for GI50 / IC50 / CC50: Homo sapiens; for GI50 / IC50: NCI-H460; for CC50: NCI-H460, read-out: LC50; for TGI: NCI-H460, non-small cell lung cancer
PDK1 Direct = biological target: T1, PDK1 Direct (Homo sapiens, UniProt O15530); assay: Kinase selectivity for OMS14; format: biochemical
T1 sequence (O15530 1-556): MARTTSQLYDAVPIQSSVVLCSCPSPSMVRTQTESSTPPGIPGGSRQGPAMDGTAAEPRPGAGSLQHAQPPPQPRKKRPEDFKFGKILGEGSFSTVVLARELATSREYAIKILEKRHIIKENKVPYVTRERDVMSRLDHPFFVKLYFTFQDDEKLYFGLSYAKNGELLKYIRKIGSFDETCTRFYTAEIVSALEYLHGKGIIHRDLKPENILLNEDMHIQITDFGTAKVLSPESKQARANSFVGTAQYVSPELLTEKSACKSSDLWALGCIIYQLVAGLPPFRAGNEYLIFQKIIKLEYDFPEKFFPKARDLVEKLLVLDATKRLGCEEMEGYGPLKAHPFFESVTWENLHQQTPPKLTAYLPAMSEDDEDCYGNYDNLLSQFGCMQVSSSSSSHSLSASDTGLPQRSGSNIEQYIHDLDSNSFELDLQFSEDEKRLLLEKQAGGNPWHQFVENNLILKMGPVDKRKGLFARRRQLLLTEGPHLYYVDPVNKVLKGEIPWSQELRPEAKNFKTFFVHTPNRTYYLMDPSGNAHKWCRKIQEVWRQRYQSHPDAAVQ

CDK1/cyclin B = CDK1/cyclin B (Homo sapiens, UniProt P06493); assay: Kinase selectivity for OMS14; format: biochemical
Sequence of CDK1/cyclin B (P06493 whole entry): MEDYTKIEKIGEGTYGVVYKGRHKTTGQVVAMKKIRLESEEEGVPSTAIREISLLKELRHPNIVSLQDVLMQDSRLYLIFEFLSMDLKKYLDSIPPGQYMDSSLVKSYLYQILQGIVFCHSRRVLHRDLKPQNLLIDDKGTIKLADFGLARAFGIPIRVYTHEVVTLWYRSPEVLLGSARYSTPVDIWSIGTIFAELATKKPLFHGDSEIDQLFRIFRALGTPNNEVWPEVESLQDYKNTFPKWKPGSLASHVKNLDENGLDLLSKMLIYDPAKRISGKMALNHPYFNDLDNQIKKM
Sequence of CDK1/cyclin B (P14635 whole entry, further chain): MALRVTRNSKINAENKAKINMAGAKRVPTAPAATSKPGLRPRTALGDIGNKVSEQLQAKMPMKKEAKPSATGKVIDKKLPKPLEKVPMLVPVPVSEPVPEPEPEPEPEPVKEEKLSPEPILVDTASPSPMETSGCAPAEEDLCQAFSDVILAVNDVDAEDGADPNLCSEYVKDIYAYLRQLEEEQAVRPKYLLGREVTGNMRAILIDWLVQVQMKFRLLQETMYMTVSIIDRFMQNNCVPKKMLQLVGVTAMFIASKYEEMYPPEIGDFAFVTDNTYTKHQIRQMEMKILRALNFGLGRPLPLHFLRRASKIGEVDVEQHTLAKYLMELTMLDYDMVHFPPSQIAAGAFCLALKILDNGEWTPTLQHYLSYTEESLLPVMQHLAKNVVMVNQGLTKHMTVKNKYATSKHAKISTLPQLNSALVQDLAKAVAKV

AKT3 (PKB γ) = AKT3 (PKB γ) (Homo sapiens, UniProt Q9Y243); assay: Kinase selectivity for OMS14; format: biochemical
Sequence of AKT3 (PKB γ) (Q9Y243 whole entry): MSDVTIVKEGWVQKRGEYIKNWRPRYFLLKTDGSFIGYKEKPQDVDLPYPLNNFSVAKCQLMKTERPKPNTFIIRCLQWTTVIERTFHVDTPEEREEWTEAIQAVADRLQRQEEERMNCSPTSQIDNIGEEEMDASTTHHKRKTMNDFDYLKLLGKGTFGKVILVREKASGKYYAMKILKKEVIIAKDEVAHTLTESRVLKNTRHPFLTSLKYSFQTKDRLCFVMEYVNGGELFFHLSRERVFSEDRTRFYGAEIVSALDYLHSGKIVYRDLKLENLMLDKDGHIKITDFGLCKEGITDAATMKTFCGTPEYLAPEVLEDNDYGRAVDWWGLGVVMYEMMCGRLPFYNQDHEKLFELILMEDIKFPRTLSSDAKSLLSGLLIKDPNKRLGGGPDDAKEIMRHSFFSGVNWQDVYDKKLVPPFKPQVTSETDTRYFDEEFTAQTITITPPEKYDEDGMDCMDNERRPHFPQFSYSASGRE

AKT1 (PKB α) = AKT1 (PKB α) (Homo sapiens, UniProt P31749); assay: Kinase selectivity for OMS14; format: biochemical
Sequence of AKT1 (PKB α) (P31749 whole entry): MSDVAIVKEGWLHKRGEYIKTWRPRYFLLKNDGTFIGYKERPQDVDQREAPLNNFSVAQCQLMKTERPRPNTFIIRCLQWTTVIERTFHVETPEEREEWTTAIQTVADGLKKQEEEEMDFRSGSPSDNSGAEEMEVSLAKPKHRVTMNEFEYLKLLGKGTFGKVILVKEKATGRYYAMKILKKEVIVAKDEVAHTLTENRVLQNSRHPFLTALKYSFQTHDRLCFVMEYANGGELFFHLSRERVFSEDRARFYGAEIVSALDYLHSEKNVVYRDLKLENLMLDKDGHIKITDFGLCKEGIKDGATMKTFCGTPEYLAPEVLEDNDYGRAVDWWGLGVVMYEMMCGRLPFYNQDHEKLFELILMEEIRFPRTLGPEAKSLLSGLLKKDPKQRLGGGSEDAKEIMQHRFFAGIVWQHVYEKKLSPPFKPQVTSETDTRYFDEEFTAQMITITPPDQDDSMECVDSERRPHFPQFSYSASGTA

[1] = read-out: % of inhibition (mean)
[2] = read-out: % of inhibition, point 1
[3] = read-out: % of inhibition, point 2

Q: What does the source list for O=C(CNc1ccc([N+](=O)[O-])cc1)Nc1nc2ccccc2s1 [OMS5, N-(1,3-benzothiazol-2-yl)-2-(4-nitroanilino)acetamide]?
A: GI50 (TK-10): 1.5 µM; IC50 (TK-10): 10 µM; CC50 (TK-10): > 100 µM; TGI (TK-10): 15 µM; GI50 (PC-3): 1.6 µM; IC50 (PC-3): 2.8 µM; CC50 (PC-3): > 100 µM; TGI (PC-3): 45 µM; GI50 (KM12): 1.2 µM; IC50 (KM12): 2.5 µM; CC50 (KM12): 52.5 µM; TGI (KM12): 12 µM; TGI (HCC-2998): 2.2 µM; GI50 (HCC-2998): 0.9 µM; IC50 (HCC-2998): 1.6 µM; CC50 (HCC-2998): 5.3 µM; GI50 (MDA-MB-231/ATCC): 1 µM; IC50 (MDA-MB-231/ATCC): 2.3 µM; CC50 (MDA-MB-231/ATCC): 8.3 µM; TGI (MDA-MB-231/ATCC): 2.9 µM; TGI (HS 578T): 5.6 µM; GI50 (HS 578T): 1.6 µM; IC50 (HS 578T): 5.9 µM; CC50 (HS 578T): 93.3 µM; GI50 (SNB-75): 1.4 µM; IC50 (SNB-75): 3 µM; CC50 (SNB-75): 5.9 µM; TGI (SNB-75): 2.9 µM; GI50 (SK-OV-3): 1.3 µM; IC50 (SK-OV-3): 5.2 µM; CC50 (SK-OV-3): > 100 µM; TGI (SK-OV-3): 6.8 µM; GI50 (UACC-62): 1.1 µM; IC50 (UACC-62): 2 µM; CC50 (UACC-62): 5.5 µM; TGI (UACC-62): 2.5 µM; GI50 (IGROV1): 0.8 µM; IC50 (IGROV1): 1.8 µM; CC50 (IGROV1): > 100 µM; TGI (IGROV1): 12 µM; GI50 (EKVX): 1.1 µM; IC50 (EKVX): 2.5 µM; CC50 (EKVX): 26.9 µM; TGI (EKVX): 4.2 µM; TGI (COLO 205): 1.5 µM; GI50 (COLO 205): 0.4 µM; IC50 (COLO 205): 0.7 µM; CC50 (COLO 205): 4.7 µM; GI50 (OVCAR-4): 1 µM; IC50 (OVCAR-4): 3 µM; CC50 (OVCAR-4): 40.7 µM; TGI (OVCAR-4): 5.1 µM; TGI (HCT-15): 3.7 µM; GI50 (HCT-15): 0.5 µM; IC50 (HCT-15): 0.7 µM; CC50 (HCT-15): 28.8 µM; GI50 (SK-MEL-5): 1.6 µM; IC50 (SK-MEL-5): 2.9 µM; CC50 (SK-MEL-5): 5.5 µM; TGI (SK-MEL-5): 3 µM; GI50 (NCI-H460): 0.4 µM; IC50 (NCI-H460): 0.5 µM; CC50 (NCI-H460): 39.8 µM; TGI (NCI-H460): 3.3 µM

Q: What does the source list for O=C(CN1CCN(CC(=O)Nc2nc3ccccc3s2)CC1)Nc1ccc([N+](=O)[O-])cc1 [OMS14, N-(benzo[d]thiazol-2-yl)-2-(4-(2-((4-nitrophenyl)amino)-2-oxoethyl)piperazin-1-yl)acetamide]?
A: GI50 (TK-10): 2.2 µM; IC50 (TK-10): 6.2 µM; CC50 (TK-10): > 100 µM; TGI (TK-10): 7.1 µM; GI50 (PC-3): 3 µM; IC50 (PC-3): 4.4 µM; CC50 (PC-3): > 100 µM; TGI (PC-3): 20.9 µM; inhibition at 100 µM (PDK1 Direct; [1]): -7%; inhibition at 100 µM (PDK1 Direct; [2]): -6%; inhibition at 100 µM (PDK1 Direct; [3]): -8%; inhibition at 100 µM (CDK1/cyclin B; [1]): 24%; inhibition at 100 µM (CDK1/cyclin B; [2]): 23%; inhibition at 100 µM (CDK1/cyclin B; [3]): 25%; GI50 (KM12): 2.9 µM; IC50 (KM12): 4.5 µM; CC50 (KM12): 74.1 µM; TGI (KM12): 13.5 µM; TGI (HCC-2998): 3.9 µM; GI50 (HCC-2998): 1.7 µM; IC50 (HCC-2998): 3.1 µM; CC50 (HCC-2998): 8.9 µM; GI50 (MDA-MB-231/ATCC): 1.9 µM; IC50 (MDA-MB-231/ATCC): 3.9 µM; CC50 (MDA-MB-231/ATCC): 18.2 µM; TGI (MDA-MB-231/ATCC): 4.7 µM; TGI (HS 578T): 8.5 µM; GI50 (HS 578T): 2.4 µM; IC50 (HS 578T): 8.9 µM; CC50 (HS 578T): > 100 µM; GI50 (SNB-75): 2 µM; IC50 (SNB-75): 6.6 µM; CC50 (SNB-75): 24 µM; TGI (SNB-75): 6.0 µM; GI50 (SK-OV-3): 2.2 µM; IC50 (SK-OV-3): 6.6 µM; CC50 (SK-OV-3): > 100 µM; TGI (SK-OV-3): 8.1 µM; GI50 (UACC-62): 1.7 µM; IC50 (UACC-62): 3.1 µM; CC50 (UACC-62): 6.9 µM; TGI (UACC-62): 3.5 µM; inhibition at 100 µM (AKT3 (PKB γ); [1]): 28%; inhibition at 100 µM (AKT3 (PKB γ); [2]): 27%; inhibition at 100 µM (AKT3 (PKB γ); [3]): 29%; GI50 (IGROV1): 1.9 µM; IC50 (IGROV1): 3.3 µM; CC50 (IGROV1): 47.9 µM; TGI (IGROV1): 4.6 µM; GI50 (EKVX): 2 µM; IC50 (EKVX): 3.8 µM; CC50 (EKVX): 27.5 µM; TGI (EKVX): 4.9 µM; inhibition at 100 µM (AKT1 (PKB α); [1]): 14%; inhibition at 100 µM (AKT1 (PKB α); [2]): 11%; inhibition at 100 µM (AKT1 (PKB α); [3]): 17%; TGI (COLO 205): 2.2 µM; GI50 (COLO 205): 1 µM; IC50 (COLO 205): 1.7 µM; CC50 (COLO 205): 5 µM; GI50 (OVCAR-4): 2.4 µM; IC50 (OVCAR-4): 5.2 µM; CC50 (OVCAR-4): 75.9 µM; TGI (OVCAR-4): 8.3 µM; TGI (HCT-15): 3.7 µM; GI50 (HCT-15): 1.7 µM; IC50 (HCT-15): 2.8 µM; CC50 (HCT-15): 7.9 µM; GI50 (SK-MEL-5): 1.7 µM; IC50 (SK-MEL-5): 3.2 µM; CC50 (SK-MEL-5): 6.3 µM; TGI (SK-MEL-5): 3.3 µM; GI50 (NCI-H460): 1.3 µM; IC50 (NCI-H460): 1.8 µM; CC50 (NCI-H460): 21.9 µM; TGI (NCI-H460): 4.1 µM

Source: publication PMC10975593 (ACS Omega, 2024)
